The results in this text go back to ChEMBL document CHEMBL1122869, “Substituted benzamides with conformationally restricted side chains. 1. Quinolizidine derivatives as selective gastric prokinetic agents” (1985).

Assay [1] deals with Rattus norvegicus. The assay can be described thus: Tested for stimulation of intragastric pressure in ra0t on sc administration; range 1-50 mg/kg.
Assay [2] concerns Rattus norvegicus. The assay can be described thus: Tested for stimulation of intragastric pressure in rat on sc administration; range 1-10 mg/kg. Format: functional. In outline: (§1)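 Male Wistar rats (200-500 g) with chronic gastric fistula, fasted overnight and restrained in Bollman cages. Only animals with basal motility <4 mmHg mean amplitude were used. Pressure waves were recorded via the fistula through a transducer over four 10-min periods before and after sc dosing, and the mean motility index was derived from them. Usually four groups of 10 rats received graded doses or vehicle.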

The subject of the next assay is Mus musculus. The assay can be described thus: Tested for anti-apomorphine climbing activity in mouse on sc administration.
Assay [3] has as its system Rattus norvegicus. The assay can be described thus: Tested for stimulation of intragastric pressure in rat on sc administration; range 1-50 mg/kg. Format: functional. The procedure, abridged:
as §1

For assay [4], the system named is Rattus norvegicus. The assay can be described thus: Tested for stimulation of intragastric pressure in rat on sc administration. Format: functional. The procedure, abridged:
as §1

The mark [5] stands for this setting: Rattus norvegicus, read-out: ED50.
The mark [6] stands for this setting: Mus musculus, sc, read-out: ED50.

One may read the ED50 as the dose at which the effect has come halfway, by size or by number of responders. `COc1cc(N)c(Cl)cc1C(=O)NC1CCCN2CCCCC12` (configuration not stated): the 50% effect level with Rattus norvegicus [1] (ED50) was put at a dose of 1 mg/kg.
As for `COc1cc(N)c(Cl)cc1C(=O)NC1CCC2CCCCN2C1` (stereo in doubt; form 2), the ED50 with Rattus norvegicus [2] (setting [5]) was determined as 1 mg/kg; in the assay on Mus musculus (setting [6]) it was 10 mg/kg.
As for `COc1cc(N)c(Cl)cc1C(=O)NC1CCC2CCCCN2C1` (stereo in doubt; form 1), the ED50 is 1 mg/kg in the assay with Rattus norvegicus [2] and 10 mg/kg in the assay with Mus musculus.
As for `COc1cc(N)c(Cl)cc1C(=O)NC1CCCN2CCCCC12` (stereo in doubt; 2b), the median effective dose (ED50) in the assay with Rattus norvegicus [3] (setting [5]) was more than 50 mg/kg; with Mus musculus it was 0.4 mg/kg.
As to `COc1cc(N)c(Cl)cc1C(=O)NC1CCN2C(C)CCCC2C1` (stereo in doubt; form 2) [BRL-20627], the ED50 in the assay with Rattus norvegicus [4] was 0.8 mg/kg; in the assay on Mus musculus, 25 mg/kg.
Take `COc1cc(N)c(Cl)cc1C(=O)NC1CCN2C(C)CCCC2C1` (stereo in doubt; 2f) [BRL-20627]: the ED50 is 1 mg/kg in the assay with Rattus norvegicus [3] (setting [5]) and more than 50 mg/kg with Mus musculus.
`COc1cc(N)c(Cl)cc1C(=O)NC1CCC2CCCCN2C1` (configuration not stated) returned an ED50 in the assay on Rattus norvegicus [3] of 1 mg/kg.
Take `COc1cc(N)c(Cl)cc1C(=O)NC1CCN2CCCCC2C1` (stereo in doubt; 2e): the median effective dose (ED50) in the assay with Rattus norvegicus [4] is 4 mg/kg; with Mus musculus, 7 mg/kg.
As to `COc1cc(N)c(Cl)cc1C(=O)NC1CCN2C(C)CCCC2C1` (configuration not stated) [BRL-20627], the ED50 in the assay with Rattus norvegicus [3] was determined as 1 mg/kg.
As for `COc1cc(N)c(Cl)cc1C(=O)NC1CCC2CCCCN2C1` (stereo in doubt; 2c), the values for the ED50 with Rattus norvegicus [3] (setting [5]) and in the assay on Mus musculus were 1 mg/kg and 12 mg/kg, respectively.
Turning to `COc1cc(N)c(Cl)cc1C(=O)NC1CCN2CCCCC2C1` (stereo in doubt; 2g), the ED50 in the assay on Rattus norvegicus [4] is 0.8 mg/kg; in the assay with Mus musculus it was 25 mg/kg.
Consider `COc1cc(N)c(Cl)cc1C(=O)NC1CCCN2CCCCC12` (stereo in doubt; 2a), for which the results for the ED50 in the assay on Rattus norvegicus [3] and with Mus musculus were 1 mg/kg and more than 50 mg/kg, respectively.
Turning to `COc1cc(N)c(Cl)cc1C(=O)NC1CCN2C(C)CCCC2C1` (stereo in doubt; form 1) [BRL-20627], the ED50 in the assay on Rattus norvegicus [4] (setting [5]) amounted to 0.8 mg/kg; with Mus musculus (setting [6]), 25 mg/kg.
Consider `CCN(CC)CCNC(=O)c1cc(Cl)c(N)cc1OC` [METOCLOPRAMIDE], for which the ED50 came to 1 mg/kg in the assay with Rattus norvegicus [4], 1 mg/kg with Rattus norvegicus [4] (setting [5]), 0.75 mg/kg in the assay on Mus musculus and 0.75 mg/kg in the assay with Mus musculus (setting [6]).
